The subject of assay [1] is Human immunodeficiency virus 1. Kind of assay: Antiviral activity against HIV1 infected in human CEM-SS cells assessed as inhibition of virus-induced cytopathic effect after 6 days by XTT assay. As to conditions: for EC50: Human immunodeficiency virus 1, CEM-SS, 144 h. The assay is classed as functional, organism-based. An outline of the steps:
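NCI XTT-tetrazolium primary anti-HIV screen. CEM-SS cells kept in phenol red-free RPMI 1640 with 5% FBS, gentamicin and 2 mM L-glutamine; 1 × 10⁴ cells per well infected with HIV-1 RF (Haitian variant) at MOI 0.6. Compounds predissolved in DMSO, diluted in medium; AZT positive control. Quadruplicate infected wells, 6 days, 37 °C, 5% CO₂; cell growth by XTT; EC50 and maximal protection derived.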

Assay [2] concerns CEM-SS. Kind of assay: Cytotoxicity against human CEM-SS cells assessed as growth inhibition after 6 days by XTT assay. The note with it: 144 h. The assay is classed as cell-based. An outline of the steps: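 Uninfected CEM-SS cells (1 × 10⁴ per well, duplicate wells) grown alongside the infected cultures in phenol red-free RPMI 1640 with 5% FBS, gentamicin and 2 mM L-glutamine. Compounds diluted from DMSO into medium. Incubation 6 days at 37 °C under 5% CO₂; growth estimated by XTT read-out; IC50 derived.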

Assay [3] deals with Peritoneal macrophage. Kind of assay: Antiinflammatory activity against C57BL6J mouse peritoneal macrophages assessed as inhibition of LPS-induced NO production at 30 uM incubated for 1 hr followed by stimulation with LPS for 24 hrs by Griess assay. The assay is classed as functional. In short, it runs like this: (§1)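 Mouse peritoneal macrophages stimulated with lipopolysaccharide; nitric oxide production measured following an earlier protocol. Test compounds taken from 30 mM DMSO stocks and diluted to 1–30 μM final. Dexamethasone in DMSO served as positive control.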
Background: Nitrite, measured by Griess reagent, commonly stands in for NO production.

In assay [4] the test system is Peritoneal macrophage. Kind of assay: Antiinflammatory activity against C57BL6J mouse peritoneal macrophages assessed as inhibition of LPS-induced NO production incubated for 1 hr followed by stimulation with LPS for 24 hrs by Griess assay. The assay is classed as functional, cell-based. In short, it runs like this: as §1

Activity calls are given as the source filed them. No cut-off for these calls is given here.

Usually EC50 stands for the concentration needed to bring the measured effect to its halfway point. In general, IC50 refers to the midpoint of a concentration-inhibition curve. By inhibition is commonly meant the change of the read-out against control, counted positive when it falls.

In the case of `C=C1C(=O)C(C)=C(C)[C@@]1(O)CCCCC`, in assay [1], the “%max” value stood at 52% and the EC50 was found to be 5.8 µM. Besides, the 50% inhibitory concentration (IC50) in assay [2] turned out to be 6.3 µM. For the same compound, in assay [3], the inhibition at 30 µM was less than 50%.

As to `CCCCC[C@]1(O)OC(=O)C(C)=C1C`, in assay [1], the inhibition entry was “inactive”. In addition, the inhibition at 30 µM in assay [3] was less than 50%.

On to `COC(=O)C(C)CCCC1(C)CCc2c(C)c(O)c(C)c(C)c2O1` (stereo not given), for which the inhibition entry in assay [1] is “inactive”. Further, the inhibition at 30 µM in assay [3] is less than 50%.

For the compound `CCCCC[C@@]1(O)C(C)=C(C)C(=O)[C@H]1CO` (relative stereo), in assay [1], the “%max” value came to 86% and the half-maximal effective concentration (EC50) is 34 µM. Moreover, the half-inhibitory concentration (IC50) in assay [2] came out at 79 µM. Also, in assay [4], the IC50 was 28 µM.

Turning to `CC(=O)CC/C=C(/C)C[C@@H]1CC(C)(C)CC1=O`, in assay [1], the inhibition result is “inactive”. Besides, the inhibition at 30 µM in assay [3] was less than 50%.

In the case of `C/C1=C/C2=C(CC(C)(C)C2)[C@H](C)CC[C@@H]1O`, the inhibition entry in assay [1] is “inactive”. Further, the inhibition at 30 µM in assay [3] was less than 50%.

Turning to `CCOC(=O)CCCCCCCCCCCC[C@]1(O)OC(=O)C(C)=C1C`, the inhibition entry in assay [1] is “inactive”. Also, the inhibition at 30 µM in assay [3] was less than 50%.

On to `CC1=C[C@@]2(C=C(C)[C@@H]3CC[C@@]4(C)Oc5cc(C)c(O)cc5[C@@H]2[C@@H]34)OC1=O`, for which the inhibition entry in assay [1] was “inactive”. Besides, in assay [3], the inhibition at 30 µM is less than 50%.

Regarding `C[C@@H]1CC[C@]2(O)O[C@]13CC(C)(C)CC3=C[C@@]2(C)O`, in assay [1], the inhibition result is “inactive”. The inhibition at 30 µM in assay [3] is less than 50%.

`COC(=O)C(C)CCCC(C)(O)CCC1=C(C)C(=O)C(C)=C(C)C1=O` (stereo not given): the inhibition entry in assay [1] is “inactive”. Besides, in assay [3], the inhibition at 30 µM is less than 50%.

On to `CCCC[C@@H]1C(=O)C(C)=C(C)[C@]12CCC(=O)O2`, for which, in assay [1], the inhibition entry is “inactive”. In assay [3], the inhibition at 30 µM was less than 50%.

On to `CCCCC[C@@]1(O)C(C)=C(C)C(=O)[C@H]1COCC` (relative stereo), for which, in assay [1], the “%max” value turned out to be 75% and the EC50 was 30 µM. Also, the IC50 in assay [2] turned out to be 66 µM. In assay [4], the half-inhibitory concentration (IC50) was found to be 26 µM.

Turning to `CCCC[C@@H]1C(=O)C(C)=C(C)[C@]1(O)CCC(=O)OCC`, the inhibition entry in assay [1] is “inactive”. Moreover, the IC50 in assay [4] is 24 µM.

Regarding `CCOC(=O)CC[C@]1(O)OC(=O)C(C)=C1C`, in assay [1], the inhibition result is “inactive”. Also, in assay [3], the inhibition at 30 µM is less than 50%.

For `CCOC(=O)C1=CN2CC[C@]3(O)c4ccccc4N([C@H]1C)[C@H]23`, the inhibition entry in assay [1] was “inactive”. Moreover, in assay [3], the inhibition at 30 µM is less than 50%.

Turning to `CCO[C@@]1(CCCCCCCCCCCCC(=O)O)OC(=O)C(C)=C1C`, the inhibition result in assay [1] was “inactive”. Besides, the inhibition at 30 µM in assay [3] is less than 50%.

Consider `C/C(=C\CC[C@]1(C)C=Cc2cc(O)c(C)cc2O1)Cc1cc(C)co1` [CAPILLOBENZOPYRANOL], for which the inhibition entry in assay [1] is “inactive”. Further, the inhibition at 30 µM in assay [3] is less than 50%.

Values taken from ChEMBL document CHEMBL4477186, “Structurally Diverse Metabolites from the Soft Coral Sinularia verruca Collected in the South China Sea” (J Nat Prod, 2016).
